Experimental findings from ChEMBL document CHEMBL1949546, “Pyrazoloquinolines as PDE10A inhibitors: discovery of a tool compound” (Bioorg Med Chem Lett, 2012) are described below.

As usually defined, the AUC(0-t) is exposure summed from dosing to a finite time, without extrapolation to infinity. The term half-life denotes how long it takes for the measured level to halve.

Series [1] is described as follows: AUC (0 to 6 hrs) in rat at 10 mg/kg, po. In kind it is ADME, organism-based. The arrangement: time < 6 hr, dose 10 mg/kg, route oral. The settings on record: plasma.
Series [2] is described as follows: Clearance in rat hepatocytes assessed per million cells. In kind it is ADME, cell-based, Hepatocyte. The settings on record: read-out: CLH.
The nature of series [3]: Clearance in human hepatocytes assessed per million cells. Type of series: ADME, cell-based, Hepatocyte. To be noted: read-out: CLH.
The nature of series [4]: Clearance in monkey hepatocytes assessed per million cells. To be noted: rhesus monkey, read-out: CLH. Type of series: ADME, cell-based, Macaca mulatta, Hepatocyte.
A short description of series [5]: Plasma concentration in rat after 6 hrs. Type of series: ADME. The method, boiled down:
(§1)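 Animals were sacrificed at 6 h for ex vivo measurement of plasma concentration (nM) and brain level (ng/g), from which the brain to plasma ratio was derived.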

The nature of series [6]: Drug uptake in rat brain after 6 hrs. The settings on record: read-out: Drug uptake. In kind it is ADME, tissue-based. The method, boiled down: as §1
The nature of series [7]: Ratio of drug level in brain to plasma of rat after 6 hrs. In kind it is ADME. To be noted: read-out: BPR. Summed up: as §1
Series [8] can be described thus: AUC (0 to 6 hrs) in monkey at 3 mg/kg, po. Type of series: ADME, organism-based, Macaca mulatta. The arrangement: time < 6 hr, dose 3 mg/kg, route oral. To be noted: rhesus monkey, plasma.
The nature of series [9]: Half life in monkey at 3 mg/kg, po. The settings on record: rhesus monkey, in vivo. In kind it is ADME, organism-based, Macaca mulatta. The arrangement: dose 3 mg/kg, route oral.
Series [10] is described as follows: Clearance in dog hepatocytes assessed per million cells. Type of series: ADME, cell-based, Canis lupus familiaris, Hepatocyte. The settings on record: read-out: CLH.

As to `COc1cc(C)c2nc3[nH]nc(C)c3c(CN3CCCOCC3)c2c1`, in series [1], the AUC(0-t) at 6 h turned out to be 3.76 µM·h. The values for the hepatocyte CLint in [2] and in series [3] were less than 1 µL/min/1e6 cells and 8 µL/min/1e6 cells, respectively.

As for `COc1cc(C)c2nc3[nH]nc(C)c3c(C(=O)c3ccncc3)c2c1`, the hepatocyte CLint in series [4] came to 66 µL/min/1e6 cells.

In the case of `COc1cc(C)c2nc3[nH]nc(C)c3c(C(O)c3cccnc3)c2c1` (racemic), the hepatocyte CLint in series [4] turned out to be 67 µL/min/1e6 cells.

As to `COc1cc(C)c2nc3[nH]nc(C)c3c(C(O)c3ccnc(F)c3)c2c1` (racemic), the hepatocyte CLint in [4] was 66 µL/min/1e6 cells.

With `COc1cc(C)c2nc3[nH]nc(C)c3c(C(O)c3ncco3)c2c1` (racemic), the hepatocyte CLint in series [4] worked out at 63 µL/min/1e6 cells.

For `COc1cc(C)c2nc3[nH]nc(C)c3c(C(O)c3cncn3C)c2c1` (racemic), the hepatocyte CLint in [4] came out at 22 µL/min/1e6 cells.

Take `COc1ccc(C(O)c2c3cc(OC)cc(C)c3nc3[nH]nc(C)c23)cc1` (racemic): the hepatocyte CLint in series [4] is 60 µL/min/1e6 cells.

Take `COc1cc(C)c2nc3[nH]nc(C)c3c(C(O)c3ccc(F)cc3)c2c1` (racemic): in series [4], the hepatocyte CLint amounted to 63 µL/min/1e6 cells.

Consider `COc1cc(C)c2nc3[nH]nc(C)c3c(C(C#N)c3ccccc3)c2c1` (racemic), for which the hepatocyte CLint in [4] came to 64 µL/min/1e6 cells.

In the case of `COc1cc(C)c2nc3[nH]nc(C)c3c(C(C)(O)c3ccncc3)c2c1` (racemic), the hepatocyte CLint in series [4] came out at 66 µL/min/1e6 cells.

In the case of `Cc1cc(Cl)cc2c(C(O)c3ccncc3)c3c(C)n[nH]c3nc12` (racemic), in series [4], the hepatocyte CLint is 25 µL/min/1e6 cells.

Molecule `Cc1cc(Cl)cc2c(C(O)c3cccnc3)c3c(C)n[nH]c3nc12` (racemic) came in with an AUC(0-t) at 6 h in [1] of 11 µM·h. Also, the hepatocyte CLint is 46 µL/min/1e6 cells in [4], 26 µL/min/1e6 cells in series [2] and 5 µL/min/1e6 cells in series [3]. In addition, the values for the concentration at 6 h in series [5] and in [6] were 810 nM and 115 ng/g, respectively. The Kp at 6 h in series [7] amounted to 1.5.

On to `Cc1cc(Cl)cc2c(C(O)c3ccnc(F)c3)c3c(C)n[nH]c3nc12` (racemic), for which, in series [4], the hepatocyte CLint was 37 µL/min/1e6 cells.

In the case of `Cc1ncc(C(O)c2c3cc(Cl)cc(C)c3nc3[nH]nc(C)c23)cn1` (racemic), the AUC(0-t) at 6 h came to 4.29 µM·h in series [1] and 11.5 µM·h in [8]. In series [9], this molecule had a half-life of 7.1 h. Further, the hepatocyte CLint was 8 µL/min/1e6 cells in series [4], 11 µL/min/1e6 cells in series [2], 7 µL/min/1e6 cells in [10] and 2 µL/min/1e6 cells in series [3]. The figures for the concentration at 6 h in [5] and in series [6] were 220 nM and less than 14 ng/g, respectively. Moreover, the Kp at 6 h in series [7] is less than 0.18.

For the molecule `COc1cc(C)c2nc3[nH]nc(C)c3c(C(O)c3ccncc3)c2c1` (single isomer, unassigned; (+)), the hepatocyte CLint in series [4] was 66 µL/min/1e6 cells.

As to `COc1cc(C)c2nc3[nH]nc(C)c3c(C(F)c3ccncc3)c2c1` (single isomer, unassigned; (-)), the hepatocyte CLint in series [4] came to 62 µL/min/1e6 cells.
